According to PMC10288500 (ACS Bio & Med Chem Au, 2023):

How the values were obtained:
TNF = conditions: read-out: EC50, inhibition of NF-κB; cited from earlier work
TNFR1 = target: T1, TNFR1 (Homo sapiens, UniProt P19438); experiment: IκB degradation assay; assay type: cell-based; conditions: HEK293 cells, 0.01 to 500 nM
T1 sequence (P19438 30-455): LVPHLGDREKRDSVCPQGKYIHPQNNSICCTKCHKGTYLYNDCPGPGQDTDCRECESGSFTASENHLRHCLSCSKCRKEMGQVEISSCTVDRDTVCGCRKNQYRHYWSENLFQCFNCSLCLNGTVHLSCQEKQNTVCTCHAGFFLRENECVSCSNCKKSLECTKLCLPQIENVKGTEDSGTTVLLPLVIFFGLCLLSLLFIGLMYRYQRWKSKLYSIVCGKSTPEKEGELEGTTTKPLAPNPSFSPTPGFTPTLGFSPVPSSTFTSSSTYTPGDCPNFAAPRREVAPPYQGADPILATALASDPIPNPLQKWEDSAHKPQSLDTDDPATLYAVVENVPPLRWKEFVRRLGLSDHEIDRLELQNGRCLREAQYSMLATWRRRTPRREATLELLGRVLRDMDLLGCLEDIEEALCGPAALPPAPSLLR
Procedure, shortened: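 HEK293 seeded at 0.4 million/mL in six-well plates overnight, then given compound 0.01–500 nM or DMSO for 2 h, then TNF 10 ng/mL for 30 min. Lysis in native buffer with protease inhibitor, 30 min on ice; BCA. 80 μg protein run on SDS–PAGE, immunoblotted for IκBα and β-actin. Bands quantified by densitometry (n = 3).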

HEK293 cells = experiment: MTT cytotoxicity assay; assay type: cell-based; conditions: 0.0001 nM–10 μM, 24 h
Procedure, shortened: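 HEK293 plated at 7500 cells/well and grown 24 h at 37 °C, 5% CO2. Exposed to compound 0.0001 nM–10 μM for 24 h at 37 °C. Viability read by MTT on a multimode plate reader.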

TRADD = experiment: TRADD-induced NF-κB activation assay; assay type: cell-based; conditions: HEK293 cells overexpressing TRADD, 0.01 to 500 nM, without TNF
Procedure, shortened: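 HEK293 (0.8 million/well, six-well) transfected with 1 μg NF-κB firefly reporter, 0.1 μg Renilla reporter, 1 μg TRADD plasmid and 0.4 μg empty vector (2.5 μg total); controls received empty vector instead of TRADD. Replated at 7500 cells/well after 3 h. Compound 0.01–500 nM or DMSO added 5 h later. Dual luciferase read 24 h post-treatment. Means ± SD, three experiments.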

[1] = system: IL-1α-induced NF-κB activation; experiment: IL-1α-induced NF-κB activation assay; assay type: cell-based; conditions: HEK293 cells, IL-1α 10 ng/mL, 0.01 to 500 nM, 24 h
Procedure, shortened: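 HEK293 cells were transfected with NF-κB firefly/Renilla luciferase reporters and replated next day at 7500 cells/well in phenol red–free DMEM. Compound 0.01–500 nM or DMSO was incubated with or without IL-1α 10 ng/mL for 24 h at 37 °C. Sequential firefly and Renilla luminescence read with Dual-Glo reagents. Means ± SD of three experiments.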

TNFR2 = target: T2, TNFR2 (Homo sapiens, UniProt P20333); experiment: RelB transcription factor activity assay; assay type: cell-based; conditions: HUVEC cells, 250 nM, densitometry
T2 sequence (P20333 23-461): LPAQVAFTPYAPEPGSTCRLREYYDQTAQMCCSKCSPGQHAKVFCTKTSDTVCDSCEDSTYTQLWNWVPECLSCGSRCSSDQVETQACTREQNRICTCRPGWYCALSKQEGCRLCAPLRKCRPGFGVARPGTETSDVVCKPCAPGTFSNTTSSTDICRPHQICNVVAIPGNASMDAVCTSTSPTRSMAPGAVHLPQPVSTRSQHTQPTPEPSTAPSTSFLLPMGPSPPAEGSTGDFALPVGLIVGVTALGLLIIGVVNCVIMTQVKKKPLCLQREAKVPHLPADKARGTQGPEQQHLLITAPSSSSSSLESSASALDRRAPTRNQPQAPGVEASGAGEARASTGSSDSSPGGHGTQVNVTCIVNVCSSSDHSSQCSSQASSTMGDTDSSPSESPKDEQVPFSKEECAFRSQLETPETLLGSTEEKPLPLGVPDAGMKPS
Procedure, shortened: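 HUVEC grown on gelatin-coated dishes in EGM-2 with 2% FBS, plated 1 million/well overnight, then transfected with 0.5 μg membrane TNF plasmid. After 6 h, medium replaced and compound (250 nM) added overnight. Lysates in native buffer, BCA, SDS–PAGE, immunoblotted for RelB; bands quantified by densitometry.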

[2] = Solubility by dynamic light scattering; assay type: physicochemical

extent of inhibition of TNF-induced IκB degradation (TNFR1)	effect on membrane TNF-TNFR2-induced activation of RelB (TNFR2)	aggregation by DLS at 200 μM [2]	Compound	EC50 (TNF) [nM]	cytotoxicity (MTT) (HEK293 cells)	effect on TRADD-induced NF-κB activation (TRADD)	effect on IL-1α-induced NF-κB activation [1]
–	–	–	Cc1ccc(C)c(Cn2c(C(O)c3ccncc3)nc3ccc(-c4cnn(C)c4)cc32)c1 (stereo not shown) [UCB-9260]	250	–	–	–
partially inhibited	minimal effect	aggregation	COc1cc(C(=O)NS(=O)(=O)c2ccccc2C)ccc1Cc1cn(C)c2ccc(NC(=O)OC3CCCC3)cc12 [zafirlukast]	–	No appreciable cytotoxicity	little effect	failed to mitigate
